Converted amounts (≈) assume the structure as drawn.
How the values were obtained:
[1] = biological target: T1, Adenosine receptor A2a (Rattus norvegicus, UniProt P30543); experiment: Binding affinity to the adenosine A2A receptor by displacement of [3H]CGS-21680 in rat brain striatal membrane; type: cell membranes
[2] = biological target: T2, Adenosine receptor A1 (Rattus norvegicus, UniProt P25099); type: cell membranes, Brain
T2 sequence (P25099 whole entry): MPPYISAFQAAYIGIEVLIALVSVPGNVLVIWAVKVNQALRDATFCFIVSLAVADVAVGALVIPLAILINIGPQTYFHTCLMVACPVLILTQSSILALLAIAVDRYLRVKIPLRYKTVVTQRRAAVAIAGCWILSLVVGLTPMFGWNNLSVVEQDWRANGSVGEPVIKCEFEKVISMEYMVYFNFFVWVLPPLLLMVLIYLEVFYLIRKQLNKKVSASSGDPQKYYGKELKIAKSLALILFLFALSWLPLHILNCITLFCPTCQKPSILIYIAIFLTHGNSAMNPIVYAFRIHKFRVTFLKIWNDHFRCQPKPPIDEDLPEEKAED

[3] = biological target: Adenosine receptor A2a (Rattus norvegicus) (UniProt P30543); experiment: (§1) Inhibition against A2A-Adenosine Receptor of rat PC12 cell membranes (functional antagonist activity); type: cell-based; conditions: PC-12
[4] = biological target: T3, Adenosine receptor A1 (Rattus norvegicus) (UniProt P25099); experiment: (§2) Inhibition against Adenosine A1 receptor of rat fat cell membranes (functional antagonist activity)
T3 sequence (whole entry): T2 sequence (P25099 whole entry)

[5] = biological target: T4, Adenosine receptor A2b (Mus musculus) (UniProt Q60614); experiment: (§3) Inhibition against A2B-Adenosine Receptor in mouse NIH 3T3 fibroblast cell membranes (functional antagonist activity); type: cell-based
T4 sequence (whole entry): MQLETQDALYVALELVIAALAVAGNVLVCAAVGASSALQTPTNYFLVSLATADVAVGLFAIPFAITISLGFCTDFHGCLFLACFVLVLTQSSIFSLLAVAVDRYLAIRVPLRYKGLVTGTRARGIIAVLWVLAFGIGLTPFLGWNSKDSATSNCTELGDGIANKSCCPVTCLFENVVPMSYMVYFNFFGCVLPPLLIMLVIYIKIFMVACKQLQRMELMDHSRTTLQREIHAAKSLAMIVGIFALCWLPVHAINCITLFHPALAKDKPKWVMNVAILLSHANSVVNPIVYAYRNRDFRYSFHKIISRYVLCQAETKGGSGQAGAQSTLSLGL
Method in brief: (§4)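 Adenylate cyclase assay measuring antagonism of NECA-stimulated AC in rat PC12 membranes (A2A) or NIH 3T3 fibroblast membranes (A2B). KB was obtained from the Schild equation, using the ratio of NECA EC50 values with and without antagonist.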

[6] = biological target: T5, Adenosine receptor A3 (Homo sapiens, UniProt P0DMS8); experiment: Binding affinity against human recombinant Adenosine A3 receptor stably expressed in HEK293 cells by displacing [125I]AB-MECA radioligand; type: cell-based
T5 sequence (P0DMS8 whole entry): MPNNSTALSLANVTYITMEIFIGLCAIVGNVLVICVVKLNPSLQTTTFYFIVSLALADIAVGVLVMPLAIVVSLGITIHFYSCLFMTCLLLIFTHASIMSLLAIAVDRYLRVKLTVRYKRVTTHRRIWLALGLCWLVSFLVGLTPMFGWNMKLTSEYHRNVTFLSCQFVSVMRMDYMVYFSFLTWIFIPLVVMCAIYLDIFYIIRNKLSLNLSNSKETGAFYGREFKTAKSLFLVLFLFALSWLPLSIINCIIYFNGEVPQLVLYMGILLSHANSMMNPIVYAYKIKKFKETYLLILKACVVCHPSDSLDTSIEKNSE

[7] = Water solubility of the compound; type: ADME; conditions: read-out: S
[8] = biological target: T3, Adenosine receptor A1 (Rattus norvegicus); experiment: Percent displacement of [3H]CHA from Adenosine A1 receptor of rat brain cortical membrane at 3 uM
Method in brief: (§5)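 Single-concentration inhibition of [3H]CHA binding to rat cerebral cortical membrane A1 receptors, reported as percent displacement at the stated test concentration. Nonspecific binding was determined with 10 μM 2-chloroadenosine.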

[9] = biological target: Adenosine receptor A2a (Rattus norvegicus) (UniProt P30543); experiment: Binding affinity against Adenosine A2A receptor by displacement of [3H]CGS-21680 radioligand in rat brain striatal membrane at 30 uM; type: cell membranes
Method in brief: (§6)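 Single-concentration inhibition of [3H]CGS21680 binding to rat striatal membrane A2A receptors, reported as percent displacement at the stated test concentration. Nonspecific binding was defined with 20 μM 2-chloroadenosine.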

[10] = biological target: T4, Adenosine receptor A2b (Mus musculus); experiment: Inhibition against A2B-Adenosine Receptor in mouse NIH 3T3 fibroblast cell membranes; type: cell-based
Method in brief: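 Functional adenylate cyclase assay in NIH 3T3 fibroblast cell membranes: test compounds antagonize NECA-induced stimulation of AC (cAMP accumulation). K_B is calculated with the Schild equation from the ratio of NECA EC50 values with and without antagonist.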

[11] = biological target: T3, Adenosine receptor A1 (Rattus norvegicus); experiment: Percent displacement of [3H]CHA from Adenosine A1 receptor of rat brain cortical membrane at 30 uM; method in brief: as §5
[12] = biological target: T1, Adenosine receptor A2a; experiment: as §1; type: cell-based, PC-12; method in brief: as §4
[13] = biological target: T2, Adenosine receptor A1; experiment: as §2
Method in brief: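 Adenylate cyclase assay in rat fat cell membranes measuring antagonism of R-PIA-elicited AC inhibition. KB was obtained from the Schild equation, using the ratio of R-PIA IC50 values with and without antagonist.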

[14] = biological target: T6, Adenosine receptor A2b (Mus musculus, UniProt Q60614); experiment: as §3; type: cell-based; method in brief: as §4
T6 sequence (Q60614 whole entry): T4 sequence (whole entry)

[15] = Water solubility was determined.; type: ADME
Method in brief: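 A saturated aqueous solution was prepared and the undissolved residue filtered off. The filtrate was diluted with water and its UV absorbance read at λmax. Concentration was calculated from a previously determined calibration curve for each compound.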

[16] = biological target: T7, Adenosine receptor A3 (Homo sapiens) (UniProt P0DMS8); experiment: Percent displacement against human Adenosine A3 receptor expressed in HEK293 cells by displacing [125I]AB-MECA at 10 uM; type: cell-based
T7 sequence (whole entry): T5 sequence (P0DMS8 whole entry)

[17] = biological target: T3, Adenosine receptor A1 (Rattus norvegicus); experiment: Percent displacement of [3H]CHA from Adenosine A1 receptor of rat brain cortical membrane at 250 uM; method in brief: as §5
[18] = biological target: T7, Adenosine receptor A3 (Homo sapiens); experiment: Percent displacement against human recombinant Adenosine A3 receptor expressed in HEK293 cells by displacing [125I]AB-MECA at 100 uM; type: cell-based
[19] = biological target: Adenosine receptor A2a (Rattus norvegicus) (UniProt P30543); experiment: Percent displacement of [3H]CGS-21680 from Adenosine A2A receptor of rat brain striatal membrane at 30 uM; method in brief: as §6
[20] = biological target: T3, Adenosine receptor A1 (Rattus norvegicus); experiment: Percent displacement of [3H]CHA from Adenosine A1 receptor of rat brain cortical membrane at 10 uM; method in brief: as §5

Chain of Adenosine receptor A2a (Rattus norvegicus) (P30543 whole entry): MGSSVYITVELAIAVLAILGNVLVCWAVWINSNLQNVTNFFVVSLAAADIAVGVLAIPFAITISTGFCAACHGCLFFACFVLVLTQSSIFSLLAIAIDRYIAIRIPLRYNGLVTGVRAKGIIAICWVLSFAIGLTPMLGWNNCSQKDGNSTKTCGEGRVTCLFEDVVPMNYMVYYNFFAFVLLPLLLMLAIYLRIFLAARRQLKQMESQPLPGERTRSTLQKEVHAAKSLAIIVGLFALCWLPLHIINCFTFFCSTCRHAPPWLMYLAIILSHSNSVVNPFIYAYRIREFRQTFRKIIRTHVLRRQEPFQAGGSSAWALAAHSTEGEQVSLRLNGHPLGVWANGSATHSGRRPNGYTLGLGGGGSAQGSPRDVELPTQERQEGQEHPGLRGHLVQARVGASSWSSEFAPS
T1 sequence (P30543 whole entry): as above

SMILES	Ki [1] [µM]	Ki [2] [µM]	also measured
CC[C@H]1CN2C(=O)N(C)c3nc(-c4ccccc4)n(C)c3C2=N1	16.2	4.7	–
Cn1c(=O)[nH]c2nc(-c3ccccc3)n(C)c2c1=O	–	–	Kb [3]: 5.7 µM; Kb [4]: 0.32 µM; Kb [5]: 5.2 µM
CN1C(=O)N2CCCN=C2c2c1ncn2C	28.5	43.2	–
CC1CN=C2c3c(ncn3C)N(C)C(=O)N21 (configuration not stated)	64.6	59	–
Cn1c(=O)c2[nH]c(-c3ccccc3)nc2n(C)c1=O [8-PHENYL THEOPHYLLINE]	0.83	–	–
CC[C@H]1CN2C(=O)N(C)c3[nH]c(/C=C/c4ccccc4)nc3C2=N1	0.67	0.73	–
CN1C(=O)N2CCN=C2c2c1nc(-c1ccccc1)n2C	20.3	9.7	Ki [6]: 3.33 µM; solubility [7]: 1.45 mM (≈ 408 µg/mL)
CCC1CN2C(=O)N(C)c3[nH]c(-c4ccccc4)nc3C2=N1 (configuration not stated)	3.1	0.265	–
C[C@@H]1CN2C(=O)N(C)c3ncn(C)c3C2=N1	–	–	Displacement [8]: 14%; Displacement [9]: 12%
CCCn1c(=O)[nH]c(=O)c2nc[nH]c21	–	–	Kb [10]: 18 µM
CC[C@@H]1CN2C(=O)N(C)c3ncn(C)c3C2=N1	28.3	75.5	–
Cn1c(=O)c2c(nc(/C=C/c3ccccc3)n2C)n(C)c1=O	–	–	solubility [7]: 0.0028 mM (≈ 0.83 µg/mL)
Cn1c(=O)c2nc(/C=C/c3ccccc3)[nH]c2n(C)c1=O	–	–	solubility [7]: 0.00022 mM (≈ 0.0621 µg/mL)
CC[C@H]1CN2C(=O)N(C)c3[nH]c(-c4ccccc4)nc3C2=N1	3.33	0.115	Kb [3]: 4.3 µM; Kb [4]: 0.063 µM; Kb [5]: 7.6 µM
CN1C(=O)N2CCCCN=C2c2c1ncn2C	18.5	19.8	–
Cn1cnc2c1C1=NCCN1C(=O)N2Cc1ccccc1	16.1	–	Displacement [11]: 24%
Cn1c(=O)c2c(nc(-c3ccccc3)n2C)n(C)c1=O	–	–	solubility [7]: 0.487 mM (≈ 132 µg/mL)
Cn1c(=O)c2c(ncn2C)n(C)c1=O	–	–	Kb [5]: 25 µM

SMILES	Ki [1] [µM]	Ki [2] [µM]	also measured
CN1C(=O)N2CCCN=C2c2c1nc(Cl)n2C	11.9	10.5	–
Cn1c(-c2ccccc2)nc2c1C1=NCCN1C(=O)N2	11.9	1.83	KB [12]: 17.2 µM; KB [13]: 500 nM; KB [14]: 7 µM; Ki [6]: 0.047 µM
CN1C(=O)N2CCN=C2c2c1ncn2C	20.7	79.6	solubility [15]: 1210 mM (≈ 248000 µg/mL); Displacement [16]: 40%
CC[C@@H]1CN2C(=O)N(C)c3nc(/C=C/c4ccccc4)n(C)c3C2=N1	0.547	21.7	Ki [6]: 1.7 µM
CCC1CN2C(=O)N(C)c3nc(-c4ccccc4)n(C)c3C2=N1 (configuration not stated)	19.2	6.1	Displacement [16]: 17%
CC[C@H]1CN2C(=O)N(C)c3ncn(C)c3C2=N1	10.9	–	Displacement [17]: 50%
CCC1CN2C(=O)N(C)c3ncn(C)c3C2=N1 (configuration not stated)	16.2	–	Displacement [18]: 28%; Displacement [17]: 46%
CC[C@@H]1CN2C(=O)N(C)c3[nH]c(/C=C/c4ccccc4)nc3C2=N1	0.89	0.95	Ki [6]: 0.64 µM
CC[C@@H]1CN2C(=O)N(C)c3nc(-c4ccccc4)[nH]c3C2=N1	2.1	0.44	Kb [3]: 2.5 µM; Kb [4]: 0.43 µM; Kb [5]: 2.1 µM
C[C@H]1CN=C2c3c(ncn3C)N(C)C(=O)N21	12	70	–
C[C@H]1CN2C(=O)N(C)c3ncn(C)c3C2=N1	–	–	Displacement [19]: 46%; Displacement [20]: 10%
CC[C@@H]1CN2C(=O)N(C)c3nc(-c4ccccc4)n(C)c3C2=N1	36.3	17.5	–
Cn1cnc2c1C1=NCCN1C(=O)N2	40.9	65.5	–
CC[C@H]1CN2C(=O)N(C)c3nc(/C=C/c4ccccc4)n(C)c3C2=N1	0.424	14.9	Kb [3]: 1 µM; Kb [4]: 33 µM; Kb [5]: 3.7 µM; Ki [6]: 30.6 µM
CN1C(=O)N2CCCCC/N=C\2c2c1ncn2C	51	60.3	–
C[C@@H]1CN=C2c3c(ncn3C)N(C)C(=O)N21	50.4	23	–
Cn1c(=O)c2[nH]cnc2n(C)c1=O.O [THEOPHYLLINE]	–	–	Kb [10]: 16 µM; solubility [7]: 44.4 mM

Reference: ChEMBL document CHEMBL1135439, “Imidazo[2,1-i]purin-5-ones and related tricyclic water-soluble purine derivatives: potent A(2A)- and A(3)-adenosine receptor antagonists” (J Med Chem, 2002)
